ChEMBL document CHEMBL1152271, “Interrogating the bioactive pharmacophore of the latrunculin chemotype by investigating the metabolites of two taxonomically unrelated sponges” (J Med Chem, 2008)
Active and inactive are the calls of the source. The calls are words filed in the database; no cut-off is given here.

Legend:
[1] = system: MC-38; assay: Cytotoxicity against mouse Colon 38 cells at 5.1 uM by disk diffusion soft agar colony formation assay; type: functional; details: read-out: IZ
Procedure, shortened: (§1)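 Soft agar disk diffusion colony formation assay with murine colon 38 cells, run alongside murine L1210 and CFU-GM. Compound adsorbed onto a disk at similar loadings across compounds. Read-out is the zone of inhibition (Z) in mm. Full method described previously.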

[2] = system: HCT-116; assay: Cytotoxicity against human HCT116 cells after 3 days by trypan blue assay; type: functional, cell-based; details: HCT-116, 72 h
[3] = system: MDA-MB-435; assay: Ratio of IC50 for human MDA-MB-435 cells to IC50 for human HCT116 cells; type: functional
[4] = system: MDA-MB-435; assay: Cytotoxicity against human MDA-MB-435 cells 48 hrs by SRB assay; type: functional, cell-based; details: MDA-MB-435, 48 h
[5] = system: A10; assay: Disruption of microfilament in rat A10 cells at 5 uM after 18 hrs using DAPI staining by fluorescence microscopy
[6] = system: MC-38; assay: Cytotoxicity against mouse Colon 38 cells at 1.1 uM by disk diffusion soft agar colony formation assay; type: functional; details: read-out: IZ
Procedure, shortened: (§2)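 Disk diffusion soft-agar colony formation assay with murine colon 38 cells. The compound is adsorbed onto a disk at a concentration similar to the other compounds tested. The read-out is the zone of inhibition (Z), recorded in mm.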

[7] = system: A10; assay: Disruption of microfilament in rat A10 cells at 9 uM after 18 hrs using DAPI staining by fluorescence microscopy; type: functional, cell-based
[8] = system: MC-38; assay: Cytotoxicity against mouse Colon 38 cells at 1.9 uM by disk diffusion soft agar colony formation assay; type: functional; details: read-out: IZ; procedure, shortened: as §1
[9] = system: MC-38; assay: Cytotoxicity against mouse Colon 38 cells at 3.5 uM by disk diffusion soft agar colony formation assay; type: functional; details: read-out: IZ; procedure, shortened: as §2
[10] = system: MC-38; assay: Cytotoxicity against mouse Colon 38 cells at 4.0 uM by disk diffusion soft agar colony formation assay; type: functional; details: read-out: IZ; procedure, shortened: as §2

Row | Compound | zone of inhibition at 5.1 µM [1] [mm] | IC50 [2] [µM] | Ratio IC50 [3] | IC50 [4] [µM] | Activity [5] | zone of inhibition at 1.1 µM [6] [mm] | Activity [7] | zone of inhibition at 1.9 µM [8] [mm] | zone of inhibition at 3.5 µM [9] [mm] | zone of inhibition at 4 µM [10] [mm]
1 | C/C1=C/C(=O)O[C@@H]2C[C@@H](CC[C@H](C)/C=C\CC1)O[C@@](O)([C@@H]1CSC(=O)N1)C2 [LATRUNCULIN B] | 13 | 7.1 | 0.7 | 4.8 | Active | – | – | – | – | –
2 | C/C1=C/C(=O)O[C@@H]2C[C@@H](CC[C@H](C)/C=C\CC1)O[C@@](O)([C@H]1CSC(=O)N1)C2 [16-EPI-LATRUNCULIN B] | – | 38 | 0.5 | 17 | Active | – | – | – | – | –
3 | CO[C@H]1/C=C\[C@@H](C)CC[C@@H]2C[C@H](C[C@](O)([C@@H]3CSC(=O)N3)O2)OC(=O)/C=C(/C)CC[C@@H]1O [LATRUNCULOL B] | – | 2.1 | 1.9 | 4 | Active | 19.5 | – | – | – | –
4 | CO[C@]1([C@@H]2CSC(=O)N2)C[C@H]2C[C@@H](CC[C@H](C)/C=C\CC/C(C)=C\C(=O)O2)O1 [15-METHOXYLATRUNCULIN B] | – | 49 | 0.6 | 29.7 | inactive | – | – | – | – | –
5 | C/C1=C/C(=O)O[C@@H]2C[C@@H](CC[C@H](C)C(=O)/C=C/C(O)CC1)O[C@@](O)([C@@H]1CSC(=O)N1)C2 (some centres undefined) | – | > 53 | <0.6 | 30.5 | – | – | inactive | – | – | –
6 | C/C1=C/C(=O)O[C@@H]2C[C@@H](CC[C@H](C)/C=C\[C@H](O)[C@@H](O)CC1)O[C@@](O)([C@@H]1CSC(=O)N1)C2 [LATRUNCULOL A] | – | 0.48 | 4.4 | 2.1 | Active | 23.5 | – | – | – | –
7 | C/C(=C/C(=O)O)CC/C=C\[C@@H](C)CC[C@@H]1CC=CC(=O)O1 [LATRUNCULEIC ACID] | – | 48 | 0.5 | 26.1 | inactive | – | – | – | – | –
8 | C/C1=C/C(=O)O[C@@H]2C[C@@H](CC[C@H](C)/C=C\C=C\CC1)O[C@@](O)([C@@H]1CSC(=O)N1)C2 [LATRUNCULIN A] | – | 1.1 | 2.5 | 2.8 | Active | – | – | 9 | – | –
9 | C/C1=C/C(=O)O[C@@H]2C[C@@H](CC[C@H](C)/C=C\CC(=O)CC1)O[C@@](O)([C@@H]1CSC(=O)N1)C2 [LATRUNCULONE B] | – | 0.92 | 1.1 | 1 | Active | 19.5 | – | – | – | –
10 | C/C1=C/C(=O)O[C@@H](CC(O)[C@@H]2CSC(=O)N2)C[C@H](O)CC[C@H](C)/C=C\CC1 (some centres undefined) [LATRUNCULIN C] | – | > 100 | <0.3 | 34.3 | inactive | – | – | – | – | –
11 | C/C1=C/C(=O)O[C@@H]2C[C@@H](CC[C@H](C)/C=C\[C@H](O)[C@H](O)CC1)O[C@@](O)([C@@H]1CSC(=O)N1)C2 [LATRUNCULOL C] | – | > 53 | <0.2 | 11.9 | Active | – | – | – | – | –
12 | C/C1=C/C(=O)O[C@@H]2C[C@@H](CC[C@H](C)/C=C\[C@H](O)[C@@H](O)CC1)O[C@@](O)([C@H]1CSC(=O)N1)C2 [18-EPI-LATRUNCULOL A] | – | 5.5 | >9.1 | > 50 | inactive | – | – | – | 17 | –
13 | C/C1=C/C(=O)O[C@@H]2C[C@@H](CC[C@H](C)/C=C\[C@@H]3OC(C)(C)O[C@H]3CC1)O[C@@](O)([C@@H]1CSC(=O)N1)C2 | – | 5.1 | 1.5 | 7.9 | Active | – | – | – | – | 21
